We go through eight compounds from ChEMBL document CHEMBL1140232, “Surprising alteration of antibacterial activity of 5"-modified neomycin against resistant bacteria” (2008).

Values after ≈ are worked out from the molar mass of the structure shown.

For assay [1], the system named is Escherichia coli. As to the kind of experiment: Antibacterial activity against Escherichia coli TG1 pET28a plasmid encoded for APH(3')-3a after 12 to 18 hrs. Type of assay: functional. In short, it runs like this:
(§1)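 Broth microdilution. Bacterial suspension adjusted with broth to absorbance 0.08–0.1 at 625 nm, diluted further in broth, and mixed in wells with 2-fold serial dilutions of compound. Plates incubated at 35°C for 12–18 h. MIC is the lowest concentration inhibiting growth; each determination repeated at least three times.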

The test system of assay [2] is Escherichia coli. Description: Antibacterial activity against aminoglycoside-susceptible Escherichia coli ATCC 25922 after 12 to 18 hrs. Type of assay: functional. In short, it runs like this: as §1
The subject of the next assay is Pseudomonas aeruginosa. As to the kind of experiment: Antibacterial activity against aminoglycosides-resistant Pseudomonas aeruginosa ATCC 27853 expressing APH(3')-2b after 12 to 18 hrs. Type of assay: functional. A digest of the protocol:
(§2)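 Broth microdilution MIC. Culture diluted with broth to an absorbance of 0.08–0.1 at 625 nm. 100 μL of this was diluted into 10 mL broth and dispensed into 96-well plates. Each well received 50 μL inoculum plus 50 μL of a 2-fold compound dilution series. Plates were incubated at 35°C for 12–18 h. MIC is the lowest concentration that inhibits growth, from at least three repeats.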

Assay [3] deals with Escherichia coli. Description: Antibacterial activity against Escherichia coli TG1 pTZ19U-3 plasmid encoded for APH(3')-1 after 12 to 18 hrs. Type of assay: functional. A digest of the protocol:
as §1

Assay [4] deals with Klebsiella pneumoniae. As to the kind of experiment: Antibacterial activity against multidrug-resistant Klebsiella pneumoniae ATCC 700603 isolate after 12 to 18 hrs. Type of assay: functional. In short, it runs like this:
as §2

In assay [5] the test system is Escherichia coli. Description: Antibacterial activity against aminoglycoside-susceptible Escherichia coli TG1 after 12 to 18 hrs. Type of assay: functional. A digest of the protocol:
as §1

Assay [6] deals with Klebsiella pneumoniae. As to the kind of experiment: Antibacterial activity against ampicillin-resistant and aminoglycosides-susceptible Klebsiella pneumoniae ATCC 13883 after 12 to 18 hrs. Type of assay: functional. In short, it runs like this: as §2
For assay [7], the system named is Enterococcus faecalis. Description: Antibacterial activity against vancomycin-resistant Enterococcus faecalis ATCC 51299 expressing vanB, ant(6)-1, aac(6')-aph(2') resistant gene after 12 to 18 hrs. Type of assay: functional. In short, it runs like this:
as §2

The subject of assay [8] is Enterococcus faecalis. As to the kind of experiment: Antibacterial activity against vancomycin-susceptible and aminoglycosides-resistant Enterococcus faecalis ATCC 29212 after 12 to 18 hrs. Type of assay: functional. A digest of the protocol: as §2
The test system of assay [9] is Enterococcus. As to the kind of experiment: Activity of Enterococcus APH(3')-3a.
In assay [10] the test system is Staphylococcus aureus. Description: Antibacterial activity against methicillin-resistant Staphylococcus aureus ATCC 33591 after 12 to 18 hrs. Type of assay: functional. In short, it runs like this: as §2
Assay [11] concerns Escherichia coli. As to the kind of experiment: Antibacterial activity against Escherichia coli TG1 pSF815 plasmid encoded for AAC(6')/APH(2') after 12 to 18 hrs. Type of assay: functional. In short, it runs like this:
as §1

Assay [12] relates to Staphylococcus aureus. As to the kind of experiment: Antibacterial activity against aminoglycoside-susceptible Staphylococcus aureus ATCC 25923 after 12 to 18 hrs. Type of assay: functional. In short, it runs like this:
as §1

In assay [13] the test system is Enterococcus. Description: Ratio of kcat to Km of Enterococcus APH(3')-3a.

In the case of `NC[C@@H]1O[C@H](O[C@H]2[C@@H](O)[C@H](O[C@@H]3[C@@H](O)[C@H](N)C[C@H](N)[C@H]3O[C@H]3O[C@H](CN)[C@@H](O)[C@H](O)[C@H]3N)O[C@@H]2CO)[C@H](N)[C@@H](O)[C@@H]1O` [FRAMYCETIN], the MIC with Escherichia coli [1] is 64 µg/mL (≈ 104 µM); in the assay with Escherichia coli [2], 4 µg/mL (≈ 6.51 µM); in the assay with Pseudomonas aeruginosa it was 64 µg/mL (≈ 104 µM); in the assay with Escherichia coli [3] it was not below 2000 µg/mL; in the assay with Klebsiella pneumoniae [4] it was 16 µg/mL (≈ 26 µM); with Escherichia coli [5], 4 µg/mL (≈ 6.51 µM). Further, the MIC was 4 µg/mL (≈ 6.51 µM) against Klebsiella pneumoniae [6]; not below 250 µg/mL with Enterococcus faecalis [7]; 64 µg/mL (≈ 104 µM) against Enterococcus faecalis [8]; 125 µg/mL (≈ 203 µM) in the assay on Staphylococcus aureus [10]; 4 µg/mL (≈ 6.51 µM) against Escherichia coli [11]; 1 µg/mL (≈ 1.63 µM) against Staphylococcus aureus [12]. The Km in the assay on Enterococcus [9] amounted to 6 µM. Besides, the Vmax with Enterococcus [9] came out at 3.22 µmol/min/mg. In the assay on Enterococcus [9], the kcat was 1.61 s⁻¹. Further, the kcat/Km in the assay with Enterococcus [13] worked out at 26.8 ×10⁴ /M/s.

Regarding `NCC(=O)NC[C@H]1O[C@@H](O[C@@H]2[C@@H](O)[C@H](N)C[C@H](N)[C@H]2O[C@H]2O[C@H](CN)[C@@H](O)[C@H](O)[C@H]2N)[C@H](O)[C@@H]1O[C@H]1O[C@@H](CN)[C@@H](O)[C@H](O)[C@H]1N`, the MIC in the assay on Escherichia coli [1] came to 32 µg/mL (≈ 47.7 µM); against Escherichia coli [2] it was 16 µg/mL (≈ 23.9 µM); against Pseudomonas aeruginosa it was 8 µg/mL (≈ 11.9 µM); against Escherichia coli [3], 500 µg/mL (≈ 745 µM); against Klebsiella pneumoniae [4], 8 µg/mL (≈ 11.9 µM); in the assay on Escherichia coli [5], 8 µg/mL (≈ 11.9 µM). Besides, the MIC with Klebsiella pneumoniae [6] is 4 µg/mL (≈ 5.96 µM); against Enterococcus faecalis [7], not below 250 µg/mL; in the assay with Enterococcus faecalis [8], 32 µg/mL (≈ 47.7 µM); in the assay on Staphylococcus aureus [10] it was 16 µg/mL (≈ 23.9 µM); in the assay with Escherichia coli [11] it was 8 µg/mL (≈ 11.9 µM); against Staphylococcus aureus [12], 1 µg/mL (≈ 1.49 µM). Besides, the Km in the assay on Enterococcus [9] amounted to 75 µM. Also, the Vmax in the assay with Enterococcus [9] was found to be 0.88 µmol/min/mg. In the assay with Enterococcus [9], the kcat was found to be 0.44 s⁻¹. Further, in the assay on Enterococcus [13], the kcat/Km was 0.6 ×10⁴ /M/s.

As for `CCCCCCCCCCCCCCCCCC(=O)NC[C@H]1O[C@@H](O[C@@H]2[C@@H](O)[C@H](N)C[C@H](N)[C@H]2O[C@H]2O[C@H](CN)[C@@H](O)[C@H](O)[C@H]2N)[C@H](O)[C@@H]1O[C@H]1O[C@@H](CN)[C@@H](O)[C@H](O)[C@H]1N`, the minimum inhibitory concentration (MIC) in the assay with Escherichia coli [1] turned out to be 2 µg/mL (≈ 2.27 µM); in the assay on Escherichia coli [2], 4 µg/mL (≈ 4.54 µM); in the assay on Pseudomonas aeruginosa it was 8 µg/mL (≈ 9.09 µM); in the assay on Escherichia coli [3] it was 8 µg/mL (≈ 9.09 µM); with Klebsiella pneumoniae [4], 32 µg/mL (≈ 36.4 µM); with Escherichia coli [5], 2 µg/mL (≈ 2.27 µM). The MIC was found to be 8 µg/mL (≈ 9.09 µM) against Klebsiella pneumoniae [6]; 8 µg/mL (≈ 9.09 µM) with Enterococcus faecalis [7]; 4 µg/mL (≈ 4.54 µM) against Enterococcus faecalis [8]; 4 µg/mL (≈ 4.54 µM) against Staphylococcus aureus [10]; 32 µg/mL (≈ 36.4 µM) in the assay with Escherichia coli [11]; 4 µg/mL (≈ 4.54 µM) in the assay on Staphylococcus aureus [12]. Also, the Km in the assay on Enterococcus [9] came to 60 µM. In the assay with Enterococcus [9], the maximal velocity (Vmax) worked out at 0.84 µmol/min/mg. In addition, the kcat in the assay with Enterococcus [9] is 0.42 s⁻¹. Besides, the kcat/Km in the assay on Enterococcus [13] was 0.7 ×10⁴ /M/s.

With `NCC(=O)NCC(=O)NC[C@H]1O[C@@H](O[C@@H]2[C@@H](O)[C@H](N)C[C@H](N)[C@H]2O[C@H]2O[C@H](CN)[C@@H](O)[C@H](O)[C@H]2N)[C@H](O)[C@@H]1O[C@H]1O[C@@H](CN)[C@@H](O)[C@H](O)[C@H]1N`, the MIC in the assay with Escherichia coli [2] was 16 µg/mL (≈ 22 µM); in the assay on Pseudomonas aeruginosa, 16 µg/mL (≈ 22 µM); in the assay with Escherichia coli [3], 125 µg/mL (≈ 172 µM); against Klebsiella pneumoniae [4] it was 8 µg/mL (≈ 11 µM); in the assay on Escherichia coli [5] it was 16 µg/mL (≈ 22 µM); in the assay with Klebsiella pneumoniae [6] it was 4 µg/mL (≈ 5.5 µM). Also, the MIC against Enterococcus faecalis [7] was not below 250 µg/mL; in the assay on Enterococcus faecalis [8], 64 µg/mL (≈ 87.9 µM); with Staphylococcus aureus [10], 32 µg/mL (≈ 44 µM); in the assay on Escherichia coli [11], 16 µg/mL (≈ 22 µM); against Staphylococcus aureus [12] it was 2 µg/mL (≈ 2.75 µM).

Compound `CN[C@H](CC(C)C)C(=O)N[C@H]1C(=O)N[C@@H](CC(N)=O)C(=O)N[C@H]2C(=O)N[C@H]3C(=O)N[C@H](C(=O)N[C@H](C(=O)O)c4cc(O)cc(O)c4-c4cc3ccc4O)[C@H](O)c3ccc(c(Cl)c3)Oc3cc2cc(c3O[C@@H]2O[C@H](CO)[C@@H](O)[C@H](O)[C@H]2O[C@H]2C[C@](C)(N)[C@H](O)[C@H](C)O2)Oc2ccc(cc2Cl)[C@H]1O` [VANCOMYCIN] had a minimal inhibitory concentration (MIC) with Enterococcus faecalis [7] of 125 µg/mL (≈ 86.3 µM).

As for GENTAMICIN, the MIC against Klebsiella pneumoniae [4] was 8 µg/mL; with Klebsiella pneumoniae [6] it was 1 µg/mL; against Enterococcus faecalis [7], more than 250 µg/mL; with Enterococcus faecalis [8], 8 µg/mL; in the assay with Staphylococcus aureus [10] it was 2 µg/mL.

Turning to `NCC[C@H](O)C(=O)N[C@@H]1C[C@H](N)[C@@H](O[C@H]2O[C@H](CN)[C@@H](O)[C@H](O)[C@H]2O)[C@H](O)[C@H]1O[C@H]1O[C@H](CO)[C@@H](O)[C@H](N)[C@H]1O` [AMIKACIN], the MIC in the assay on Escherichia coli [1] is 1 µg/mL (≈ 1.71 µM); against Pseudomonas aeruginosa it was 0.5 µg/mL (≈ 0.854 µM); in the assay with Klebsiella pneumoniae [4], 0.5 µg/mL (≈ 0.854 µM); against Klebsiella pneumoniae [6], 1 µg/mL (≈ 1.71 µM); against Enterococcus faecalis [7], not below 250 µg/mL; against Enterococcus faecalis [8] it was 32 µg/mL (≈ 54.6 µM). Also, 8 µg/mL (≈ 13.7 µM) was the least that counted as inhibitory in the assay on Staphylococcus aureus [10] (MIC). The Km in the assay with Enterococcus [9] amounted to 57.4 µM. For the same compound, the Vmax with Enterococcus [9] came out at 2.75 µmol/min/mg. Also, in the assay on Enterococcus [9], the kcat came to 1.38 s⁻¹. The kcat/Km in the assay with Enterococcus [13] worked out at 2.4 ×10⁴ /M/s.

For `CCCCCCCCCCCCCCCC(=O)NC[C@H]1O[C@@H](O[C@@H]2[C@@H](O)[C@H](N)C[C@H](N)[C@H]2O[C@H]2O[C@H](CN)[C@@H](O)[C@H](O)[C@H]2N)[C@H](O)[C@@H]1O[C@H]1O[C@@H](CN)[C@@H](O)[C@H](O)[C@H]1N`, the minimal inhibitory concentration (MIC) with Escherichia coli [1] was 1 µg/mL (≈ 1.17 µM); with Escherichia coli [2], 4 µg/mL (≈ 4.69 µM); against Pseudomonas aeruginosa, 4 µg/mL (≈ 4.69 µM); in the assay on Escherichia coli [3], 8 µg/mL (≈ 9.39 µM); against Klebsiella pneumoniae [4], 16 µg/mL (≈ 18.8 µM); against Escherichia coli [5], 2 µg/mL (≈ 2.35 µM). Further, the MIC is 8 µg/mL (≈ 9.39 µM) against Klebsiella pneumoniae [6]; 4 µg/mL (≈ 4.69 µM) in the assay on Enterococcus faecalis [7]; 2 µg/mL (≈ 2.35 µM) with Enterococcus faecalis [8]; 2 µg/mL (≈ 2.35 µM) in the assay with Staphylococcus aureus [10]; 16 µg/mL (≈ 18.8 µM) with Escherichia coli [11]; 2 µg/mL (≈ 2.35 µM) with Staphylococcus aureus [12]. Also, in the assay on Enterococcus [9], the Km is 58 µM. For the same compound, in the assay with Enterococcus [9], the Vmax was 0.85 µmol/min/mg. The kcat in the assay with Enterococcus [9] was found to be 0.42 s⁻¹. Besides, in the assay with Enterococcus [13], the kcat/Km amounted to 0.72 ×10⁴ /M/s.

As usually defined, the MIC is the lowest concentration that inhibits growth of the organism. As a reminder, the Km is the concentration of substrate that gives half-maximal velocity. A word on the Vmax: it is the rate approached at saturating substrate. As usually defined, the kcat is the number of substrate molecules converted per active site and unit of time at saturation.
